The record followed here is ChEMBL document CHEMBL1122190, “Mammary tumor inhibiting effect of 3,3'-diacetoxy-alpha, beta-dialkylstilbenes and of related stilbene oxides” (1982).

Assay [1] addresses T1, Estrogen receptor (Mus musculus) (UniProt O08537+P19785). Put plainly: Percent inhibition of estrone-stimulated uterine growth in immature mouse at 25 ug dose. In kind it is functional. The method, boiled down:
(§1)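 Dorfman uterine weight test in immature female NMRI mice, ten per group, 20 days old and 10-12 g at start. Compounds were given in olive oil sc once daily for 3 days. Mice were killed 24 h after the last injection, and uteri were removed, dried at 100 °C for 24 h and weighed.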

Assay [2] addresses T1, Estrogen receptor (Mus musculus). The assay is described as follows: Uterotrophic activity in mice at 500 ug dose. Type of assay: functional, tissue-based. As to conditions: Uterus. In short, it runs like this: (§2)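 Dorfman uterine weight test in immature female NMRI mice (20 days old at start, 10-12 g; ten per group). Compound given sc daily in olive oil for 3 days. Animals killed 24 h after last injection; uteri removed, dried at 100 °C for 24 h and weighed.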

For assay [3] the target is unchanged. Put plainly: Uterotrophic activity in mice at 50 ug dose. Type of assay: functional, tissue-based. As to conditions: Uterus. In short, it runs like this: as §2
For assay [4] the target is unchanged. The assay is described as follows: Antiuterotrophic activity in mice at 100 ug dose. Type of assay: functional. The method, boiled down:
as §1

Assay [5] shares this target. Put plainly: Antiuterotrophic activity in mice at 5 ug dose. In kind it is functional. In short, it runs like this:
as §1

The subject of assay [6] is Estrogen receptor (Bos taurus). Put plainly: In vitro relative binding affinity for Estrogen receptor compared to [3H]estradiol.
For assay [7], the target named is T1, Estrogen receptor (Mus musculus). Put plainly: Uterotrophic activity in mice at 100 ug dose. Type of assay: functional, tissue-based. As to conditions: Uterus. The method, boiled down:
as §1

Assay [8] shares this target. The assay is described as follows: Antiuterotrophic activity in mice at 25 ug dose. In kind it is functional. In short, it runs like this: as §1
In assay [9] the test system is Mus musculus. Put plainly: Effect on estrogen and progesterone receptors positive hormone-dependent postmenopausal human mammary carcinoma tumor growth in nude mice at 2.8 mg/kg/day. Type of assay: functional. The method, boiled down:
(§3)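 Nude mice carried serially transplanted hormone-dependent human mammary carcinoma. Compounds in olive oil were given sc 6 times a week for 4-5 weeks. Two tumor diameters were measured weekly, and size at treatment start was set as 1. Tumor size was averaged after 5 weeks of therapy.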

The target of assay [10] is T1, Estrogen receptor (Mus musculus). Put plainly: Percent inhibition of estrone-stimulated uterine growth in immature mouse at 100 ug dose. Type of assay: functional. In short, it runs like this: as §1
The target is the same in assay [11]. Put plainly: Uterotrophic activity in mice at 5 ug dose. In kind it is functional, tissue-based. As to conditions: Uterus. In short, it runs like this: as §2
For assay [12] the target is unchanged. The assay is described as follows: Percent inhibition of estrone-stimulated uterine growth in immature mouse at 5 ug dose. Type of assay: functional. In short, it runs like this:
as §1

The target is the same in assay [13]. The assay is described as follows: Uterotrophic activity in mice at 10 ug dose. In kind it is functional, tissue-based. As to conditions: Uterus. In short, it runs like this: as §1
Assay [14] concerns Mus musculus. Put plainly: Effect on estrogen and progesterone receptors positive hormone-dependent postmenopausal human mammary carcinoma tumor growth in nude mice at 2.6 mg/kg/day. Type of assay: functional. The method, boiled down:
as §3

The target of assay [15] is T1, Estrogen receptor (Mus musculus). Put plainly: Uterotrophic activity in mice at 1 ug dose. Type of assay: functional, tissue-based. As to conditions: Uterus. In short, it runs like this:
as §1

Assay [16] shares this target. The assay is described as follows: Percent inhibition of estrone-stimulated uterine growth in immature mouse at 50 ug dose. Type of assay: functional. In short, it runs like this: as §1
For assay [17] the target is unchanged. Put plainly: Antiuterotrophic activity in mice at 50 ug dose. In kind it is functional. The method, boiled down:
as §1

In assay [18] the test system is Mus musculus. The assay is described as follows: Effect on estrogen and progesterone receptors positive hormone-dependent postmenopausal human mammary carcinoma tumor growth in nude mice at 3.0 mg/kg/day. Type of assay: functional. The method, boiled down: as §3
For assay [19], the target named is T1, Estrogen receptor (Mus musculus). As to conditions: Uterus.
The test system of assay [20] is Rattus norvegicus. The assay is described as follows: Effect on DMBA-induced hormone-dependent mammary carcinoma tumor growth in rats at 1.0 mg/kg/day. In kind it is functional. The method, boiled down:
(§4)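 Female Sprague-Dawley rats received a single 20 mg DMBA dose by gastric intubation at 50 days of age. About 4 weeks later, rats bearing at least one tumor >140 mm² were grouped in tens. Compounds in olive oil were given sc 6 times a week for 28 days. Tumor area (length × width) was measured twice weekly.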

The subject of assay [21] is Rattus norvegicus. Put plainly: Effect on DMBA-induced hormone-dependent mammary carcinoma tumor growth in rats at 2.0 mg/kg/day (number of tumors at test beginning).
The test system of assay [22] is Rattus norvegicus. The assay is described as follows: Effect on DMBA-induced hormone-dependent mammary carcinoma tumor growth in rats at 1.0 mg/kg/day (initial tumor number). In kind it is functional. In short, it runs like this: as §4
The test system of assay [23] is Rattus norvegicus. The assay is described as follows: Percent unchanged DMBA-induced hormone-dependent mammary carcinoma in rats at 1.0 mg/kg/day. In kind it is functional. The method, boiled down: as §4
Assay [24] has as its system Rattus norvegicus. The assay is described as follows: Percent partial remission of DMBA-induced hormone-dependent mammary carcinoma in rats at 2.0 mg/kg/day. In kind it is functional. In short, it runs like this:
as §4

In assay [25] the test system is Rattus norvegicus. Put plainly: Percent remission of DMBA-induced hormone-dependent mammary carcinoma in rats at 4.0 mg/kg/day. Type of assay: functional. In short, it runs like this:
as §4

The test system of assay [26] is Rattus norvegicus. The assay is described as follows: Effect on DMBA-induced hormone-dependent mammary carcinoma tumor growth in rats at 4.0 mg/kg/day (initial tumor number). Type of assay: functional. In short, it runs like this: as §4
Assay [27] has as its system Rattus norvegicus. The assay is described as follows: Percent progression of DMBA-induced hormone-dependent mammary carcinoma in rats at 2.0 mg/kg/day. In kind it is functional. In short, it runs like this:
as §4

Assay [28] has as its system Rattus norvegicus. The assay is described as follows: Effect on DMBA-induced hormone-dependent mammary carcinoma tumor number in rats at 2.0 mg/kg/day. In kind it is functional. In short, it runs like this: as §4
In assay [29] the test system is Mus musculus. The assay is described as follows: Effect on estrogen and progesterone receptors positive hormone-dependent postmenopausal human mammary carcinoma tumor growth in nude mice at 2.0 mg/kg/day. In kind it is functional. In short, it runs like this:
as §3

Assay [30] concerns Rattus norvegicus. Put plainly: Effect on DMBA-induced hormone-dependent mammary carcinoma tumor growth in rats at 4.0 mg/kg/day. Type of assay: functional. The method, boiled down: as §4
In assay [31] the test system is Rattus norvegicus. The assay is described as follows: Percent partial remission of DMBA-induced hormone-dependent mammary carcinoma in rats at 1.0 mg/kg/day. In kind it is functional. In short, it runs like this:
as §4

Assay [32] concerns Rattus norvegicus. Put plainly: Percent progression of DMBA-induced hormone-dependent mammary carcinoma in rats at 4.0 mg/kg/day. In kind it is functional. The method, boiled down:
as §4

Assay [33] relates to Rattus norvegicus. Put plainly: Percent unchanged DMBA-induced hormone-dependent mammary carcinoma in rats at 4.0 mg/kg/day. In kind it is functional. The method, boiled down:
as §4

Assay [34] relates to Rattus norvegicus. Put plainly: Effect on DMBA-induced hormone-dependent mammary carcinoma tumor growth in rats at 2.0 mg/kg/day. In kind it is functional. In short, it runs like this:
as §4

Assay [35] has as its system Rattus norvegicus. Put plainly: Percent progression of DMBA-induced hormone-dependent mammary carcinoma in rats at 1.0 mg/kg/day. Type of assay: functional. The method, boiled down: as §4
Assay [36] concerns Rattus norvegicus. The assay is described as follows: Percent partial remission of DMBA-induced hormone-dependent mammary carcinoma in rats at 4.0 mg/kg/day. In kind it is functional. In short, it runs like this:
as §4

Assay [37] concerns the target T1, Estrogen receptor (Mus musculus). The assay is described as follows: Percent inhibition of estrone-stimulated uterine growth in immature mouse at 2.5 ug dose. In kind it is functional. In short, it runs like this: as §1
In assay [38] the test system is Rattus norvegicus. Put plainly: Percent remission of DMBA-induced hormone-dependent mammary carcinoma in rats at 2.0 mg/kg/day. In kind it is functional. In short, it runs like this:
as §4

Assay [39] concerns the target T1, Estrogen receptor (Mus musculus). The assay is described as follows: Antiuterotrophic activity in mice at 2.5 ug dose. Type of assay: functional. In short, it runs like this:
as §1

For assay [40], the system named is Rattus norvegicus. The assay is described as follows: Percent unchanged DMBA-induced hormone-dependent mammary carcinoma in rats at 2.0 mg/kg/day. In kind it is functional. The method, boiled down: as §4
Assay [41] concerns Rattus norvegicus. The assay is described as follows: Effect on DMBA-induced hormone-dependent mammary carcinoma tumor number in rats at 1.0 mg/kg/day. Type of assay: functional. The method, boiled down:
as §4

Assay [42] deals with Rattus norvegicus. Put plainly: Effect on DMBA-induced hormone-dependent mammary carcinoma tumor number in rats at 4.0 mg/kg/day. In kind it is functional. In short, it runs like this:
as §4

For assay [43], the system named is Rattus norvegicus. The assay is described as follows: Percent remission of DMBA-induced hormone-dependent mammary carcinoma in rats at 1.0 mg/kg/day. In kind it is functional. In short, it runs like this: as §4
Assay [44] relates to Mus musculus. Put plainly: Effect on estrogen and progesterone receptors positive hormone-dependent postmenopausal human mammary carcinoma tumor growth in nude mice at 1.0 mg/kg/day dose. In kind it is functional. In short, it runs like this: as §3

T1 sequence (O08537 whole entry, looked up): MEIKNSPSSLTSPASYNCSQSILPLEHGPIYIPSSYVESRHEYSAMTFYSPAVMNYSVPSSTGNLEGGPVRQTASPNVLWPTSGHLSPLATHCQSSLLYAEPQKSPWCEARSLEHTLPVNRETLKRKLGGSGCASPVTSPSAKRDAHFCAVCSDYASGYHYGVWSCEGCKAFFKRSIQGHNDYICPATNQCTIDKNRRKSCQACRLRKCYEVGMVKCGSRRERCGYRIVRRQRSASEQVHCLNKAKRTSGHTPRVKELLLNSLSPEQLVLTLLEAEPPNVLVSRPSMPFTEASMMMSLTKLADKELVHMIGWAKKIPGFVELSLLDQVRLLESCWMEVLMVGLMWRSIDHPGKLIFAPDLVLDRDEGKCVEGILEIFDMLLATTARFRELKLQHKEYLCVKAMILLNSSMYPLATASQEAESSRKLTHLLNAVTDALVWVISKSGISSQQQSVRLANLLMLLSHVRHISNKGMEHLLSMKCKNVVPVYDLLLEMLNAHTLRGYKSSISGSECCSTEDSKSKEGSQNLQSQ
T1 sequence (P19785 whole entry, looked up): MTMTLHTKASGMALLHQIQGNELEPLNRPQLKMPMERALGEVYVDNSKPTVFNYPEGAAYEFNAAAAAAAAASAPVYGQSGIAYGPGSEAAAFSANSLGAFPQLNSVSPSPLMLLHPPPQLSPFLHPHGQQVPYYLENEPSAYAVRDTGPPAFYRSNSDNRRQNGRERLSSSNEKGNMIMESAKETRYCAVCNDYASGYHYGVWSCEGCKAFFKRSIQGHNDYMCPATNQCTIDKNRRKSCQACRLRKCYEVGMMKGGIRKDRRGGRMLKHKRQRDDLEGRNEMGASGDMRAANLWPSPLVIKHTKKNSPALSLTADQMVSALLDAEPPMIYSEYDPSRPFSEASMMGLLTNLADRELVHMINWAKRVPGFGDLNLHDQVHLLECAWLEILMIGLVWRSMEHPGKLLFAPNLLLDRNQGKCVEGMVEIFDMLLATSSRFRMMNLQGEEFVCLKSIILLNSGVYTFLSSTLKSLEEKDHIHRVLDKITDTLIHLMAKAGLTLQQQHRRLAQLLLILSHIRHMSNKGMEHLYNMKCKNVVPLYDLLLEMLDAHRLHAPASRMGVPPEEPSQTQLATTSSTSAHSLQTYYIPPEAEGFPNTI

As for `CCCC1(c2cccc(OC(C)=O)c2)OC1(CCC)c1cccc(OC(C)=O)c1` (configuration not stated), the inhibition (commonly the share of the control response that was lost under treatment) in assay [1] worked out at 7.8%; in [10], 0%; in [12], 15.6%. Also, the Effect is 33.3 in [2]; 22.1 in assay [3]; 39.4 in assay [4]; 34.1 in assay [5]; 31.1 in [7]; 36.3 in assay [8]. The Effect in [11] was found to be 21.8. The compound also had an RBA in assay [6] of 1.7%. In assay [9], this compound had a Tumor size of 1.85.
`CCC/C(=C(/CCC)c1cccc(OC(C)=O)c1)c1cccc(OC(C)=O)c1`: the RBA in assay [6] turned out to be 1.3%. This compound also came in with a Tumor size in [9] of 2.32.
`CCC1(c2cccc(OC(C)=O)c2)OC1(CC)c1cccc(OC(C)=O)c1` (configuration not stated): the Effect in [2] stood at 38.6; in assay [3] it was 33.4; in assay [4], 43.7; in assay [5] it was 33.2; in assay [7], 36.2; in assay [13], 30.3. Further, the Effect in [15] was determined as 22.2; in assay [17], 36.4. Also, the RBA in assay [6] was 4.2%. The Tumor size in assay [14] was determined as 2.38. Moreover, the inhibition in assay [10] came to 0%; in assay [16], 22.6%; in [12], 33.5%.
As for `CCCC/C(=C(/CCCC)c1cccc(OC(C)=O)c1)c1cccc(OC(C)=O)c1`, in assay [18], the Tumor size amounted to 4.1. The RBA in assay [6] was 0.6%.
In assay [19], `C[C@]12CC[C@@H]3c4ccc(O)cc4CC[C@H]3[C@@H]1CCC2=O` returned an Effect of 40.7.
As to `CC/C(=C(/CC)c1cccc(O)c1)c1cccc(O)c1`, the Tumors in [20] is 40%; in assay [23], 38%; in assay [24], 26%; in assay [25] it was 27%; in assay [27], 17%; in [31] it was 23%. The Tumors in [32] is reported as 19%; in assay [33], 32%; in [35], 24%; in assay [36], 22%; in [38], 25%; in assay [40], 32%. In assay [43], this compound returned a Tumors of 15%. The inhibition in assay [1] was 42.8%; in assay [16], 45.1%; in [12], 48%; in assay [37], 18.7%. For the same compound, the “Number of tumors at test beginning” value in assay [21] is recorded as 32. The No. of tumors in [22] is given as 32; in [26], 37; in assay [28] it was 21; in [41], 34; in [42], 17. In addition, the Effect amounted to 28.1 in [5], 29.9 in [8], 38.3 in [39] and 29.1 in assay [17]. Besides, the RBA in assay [6] stood at 3.2%. In addition, the figures for the Tumor size in assay [29] and in assay [44] were 1.76 and 2.78, respectively. Also, the Change is reported as -26% in assay [30] and 2% in [34].
